Tests used:
UACC-257 = test: Cytotoxicity against human UACC257 cells assessed as cell growth at 10 uM after 48 hrs by SRB assay relative to control; assay type: functional; details: UACC-257, 48 h, read-out: Activity
Procedure, shortened: (§1)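 NCI-60 one-dose screen run by NCI DTP: each cell line exposed to a single 10 µM dose, and percentage growth recorded against untreated growth.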

OVCAR-3 = test: Cytotoxicity against human OVCAR3 cells assessed as cell growth at 10 uM after 48 hrs by SRB assay relative to control; assay type: functional; details: OVCAR-3, 48 h, read-out: Activity
Procedure, shortened: (§2)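 First-stage NCI DTP one-dose screen against the 60 human tumour cell line panel. Compounds were tested at a single 10 μM level, and results are given as growth percentage.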

OVCAR-4 = test: Cytotoxicity against human OVCAR4 cells assessed as cell growth at 10 uM after 48 hrs by SRB assay relative to control; assay type: functional; details: OVCAR-4, 48 h, read-out: Activity; procedure, shortened: as §2
OVCAR-8 = test: Cytotoxicity against human OVCAR8 cells assessed as cell growth at 10 uM after 48 hrs by SRB assay relative to control; assay type: functional; details: OVCAR-8, 48 h, read-out: Activity; procedure, shortened: as §2
SK-OV-3 = test: Cytotoxicity against human SKOV3 cells assessed as cell growth at 10 uM after 48 hrs by SRB assay relative to control; assay type: functional; details: SK-OV-3, 48 h, read-out: Activity; procedure, shortened: as §2
A498 = test: Cytotoxicity against human A498 cells assessed as cell growth at 10 uM after 48 hrs by SRB assay relative to control; assay type: functional; details: A498, 48 h, read-out: Activity
Procedure, shortened: (§3)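 First-stage NCI-60 screen by the NCI Developmental Therapeutics Program. Each compound was tested once at a single concentration of 10 μM against the 60-cell-line panel. Growth percentage was reported for each cell line.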

RXF 393 = test: Cytotoxicity against human RXF393 cells assessed as cell growth at 10 uM after 48 hrs by SRB assay relative to control; assay type: functional; details: RXF 393, 48 h, read-out: Activity; procedure, shortened: as §2
TK-10 = test: Cytotoxicity against human TK10 cells assessed as cell growth at 10 uM after 48 hrs by SRB assay relative to control; assay type: functional; details: TK-10, 48 h, read-out: Activity; procedure, shortened: as §1
DU-145 = test: Cytotoxicity against human DU145 cells assessed as cell growth at 10 uM after 48 hrs by SRB assay relative to control; assay type: functional; details: DU-145, 48 h, read-out: Activity; procedure, shortened: as §3
MCF7 = test: Cytotoxicity against human MCF7 cells assessed as cell growth at 10 uM after 48 hrs by SRB assay relative to control; assay type: functional; details: MCF7, 48 h, read-out: Activity; procedure, shortened: as §3
MDA-MB-231 = test: Cytotoxicity against human MDA-MB-231 cells assessed as cell growth at 10 uM after 48 hrs by SRB assay relative to control; assay type: functional; details: MDA-MB-231, 48 h, read-out: Activity; procedure, shortened: as §2
[1] = Cytotoxicity against human Hs578T cells assessed as cell growth at 10 uM after 48 hrs by SRB assay relative to control; assay type: functional; details: Hs-578T, read-out: Activity; procedure, shortened: as §3
BT-549 = test: Cytotoxicity against human BT549 cells assessed as cell growth at 10 uM after 48 hrs by SRB assay relative to control; assay type: functional; details: BT-549, 48 h, read-out: Activity; procedure, shortened: as §3
T47D = test: Cytotoxicity against human T47D cells assessed as cell growth at 10 uM after 48 hrs by SRB assay relative to control; assay type: functional; details: read-out: Activity; procedure, shortened: as §1
PC-3 = test: Cytotoxicity against human PC3 cells after 48 hrs by SRB assay; assay type: functional, cell-based; details: PC-3, 48 h
Procedure, shortened: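 Second-stage NCI-60 panel run by the NCI Developmental Therapeutics Program, covering nine tumour subpanels. Five concentrations were tested: 0.01, 0.1, 1, 10 and 100 μM. Percentage growth at each level was plotted against log10 drug concentration. GI50, TGI and LC50 were read from these dose-response curves. Subpanel MID values were divided into the full-panel MID to give selectivity ratios.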

CCRF-CEM = test: Cytotoxicity against human CCRF-CEM cells assessed as cell growth at 10 uM after 48 hrs by SRB assay relative to control; assay type: functional; details: read-out: Activity; procedure, shortened: as §3
HL-60(TB) = test: Cytotoxicity against human HL-60(TB) cells assessed as cell growth at 10 uM after 48 hrs by SRB assay relative to control; assay type: functional; details: HL-60, 48 h, read-out: Activity
Procedure, shortened: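 NCI Developmental Therapeutics Program 60-cell-line screen, first stage: a single dose of 10 μM against the panel, reported as percentage growth.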

SR = test: Cytotoxicity against human SR cells assessed as cell growth at 10 uM after 48 hrs by SRB assay relative to control; assay type: functional; details: read-out: Activity; procedure, shortened: as §1
A549 = test: Cytotoxicity against human A549 cells assessed as cell growth at 10 uM after 48 hrs by SRB assay relative to control; assay type: functional; details: A549, 48 h, read-out: Activity; procedure, shortened: as §3
HOP-62 = test: Cytotoxicity against human HOP62 cells assessed as cell growth at 10 uM after 48 hrs by SRB assay relative to control; assay type: functional; details: HOP-62, 48 h, read-out: Activity; procedure, shortened: as §3
NCI-H226 = test: Cytotoxicity against human NCI-H226 cells assessed as cell growth at 10 uM after 48 hrs by SRB assay relative to control; assay type: functional; details: NCI-H226, 48 h, read-out: Activity; procedure, shortened: as §2
NCI-H322M = test: Cytotoxicity against human NCI-H322M cells assessed as cell growth at 10 uM after 48 hrs by SRB assay relative to control; assay type: functional; details: read-out: Activity; procedure, shortened: as §2
NCI-H460 = test: Cytotoxicity against human NCI-H460 cells assessed as cell growth at 10 uM after 48 hrs by SRB assay relative to control; assay type: functional; details: NCI-H460, 48 h, read-out: Activity; procedure, shortened: as §2
COLO 205 = test: Cytotoxicity against human COLO205 cells assessed as cell growth at 10 uM after 48 hrs by SRB assay relative to control; assay type: functional; details: COLO 205, 48 h, read-out: Activity; procedure, shortened: as §3
HCT-116 = test: Cytotoxicity against human HCT116 cells assessed as cell growth at 10 uM after 48 hrs by SRB assay relative to control; assay type: functional; details: HCT-116, 48 h, read-out: Activity; procedure, shortened: as §3
SF-295 = test: Cytotoxicity against human SF295 cells assessed as cell growth at 10 uM after 48 hrs by SRB assay relative to control; assay type: functional; details: SF-295, 48 h, read-out: Activity; procedure, shortened: as §2
SF-539 = test: Cytotoxicity against human SF539 cells assessed as cell growth at 10 uM after 48 hrs by SRB assay relative to control; assay type: functional; details: SF-539, 48 h, read-out: Activity; procedure, shortened: as §2
SNB-19 = test: Cytotoxicity against human SNB19 cells assessed as cell growth at 10 uM after 48 hrs by SRB assay relative to control; assay type: functional; details: SNB-19, 48 h, read-out: Activity; procedure, shortened: as §1
U-251 = test: Cytotoxicity against human U251 cells assessed as cell growth at 10 uM after 48 hrs by SRB assay relative to control; assay type: functional; details: U-251, 48 h, read-out: Activity; procedure, shortened: as §1
OVCAR-5 = test: Cytotoxicity against human OVCAR5 cells assessed as cell growth at 10 uM after 48 hrs by SRB assay relative to control; assay type: functional; details: OVCAR-5, 48 h, read-out: Activity; procedure, shortened: as §2

Compound | growth at 10 µM (UACC-257) | growth at 10 µM (OVCAR-3) | growth at 10 µM (OVCAR-4) | growth at 10 µM (OVCAR-8) | growth at 10 µM (SK-OV-3) | growth at 10 µM (A498) | growth at 10 µM (RXF 393) | growth at 10 µM (TK-10) | growth at 10 µM (DU-145) | growth at 10 µM (MCF7) | growth at 10 µM (MDA-MB-231) | growth at 10 µM [1] | growth at 10 µM (T47D) | IC50 (PC-3) | growth at 10 µM (CCRF-CEM) | growth at 10 µM (HL-60(TB)) | growth at 10 µM (SR) | growth at 10 µM (A549) | growth at 10 µM (HOP-62) | growth at 10 µM (NCI-H226) | also measured
O=C1c2ccccc2C(=O)c2c1cc(Sc1ccc(Cl)cc1)c1nsnc21 | 95.5% | 119% | 76.8% | 88.6% | 109% | 93% | 118% | 140% | 117% | 86.1% | 89% | 103% | 85% | > 15 µM | 79.3% | 87.3% | 111% | 104% | 102% | 104% | growth at 10 µM (BT-549): 98.9%; growth at 10 µM (NCI-H322M): 99.5%; growth at 10 µM (NCI-H460): 103%; growth at 10 µM (COLO 205): 121%; growth at 10 µM (HCT-116): 98.2%; growth at 10 µM (SF-295): 97.3%; growth at 10 µM (SF-539): 107%; growth at 10 µM (SNB-19): 105%; growth at 10 µM (U-251): 104%
O=C1c2ccccc2C(=O)c2c1cc(Sc1ccccc1)c1nsnc21 | 92.8% | 96.7% | 57.8% | 82.3% | 106% | 95% | 114% | 143% | 103% | 94.9% | 66.7% | 95.9% | 93.2% | > 15 µM | 15.7% | 83.9% | 86.4% | 106% | 110% | 102% | growth at 10 µM (BT-549): 105%; growth at 10 µM (NCI-H322M): 101%; growth at 10 µM (NCI-H460): 101%; growth at 10 µM (COLO 205): 118%; growth at 10 µM (HCT-116): 90.1%; growth at 10 µM (SF-295): 106%; growth at 10 µM (SF-539): 107%; growth at 10 µM (SNB-19): 109%; growth at 10 µM (U-251): 88.8%
O=C1c2ccccc2C(=O)c2c1ccc1nsnc21 | -83.1% | -15.5% | -94.4% | -10.1% | 101% | 130% | 20.1% | 97% | 40.8% | -50.7% | -17.3% | 7.4% | -45.5% | 2.5 µM | -30.8% | -21.8% | 4.96% | 104% | -100% | 97.8% | growth at 10 µM (OVCAR-5): -20.1%; growth at 10 µM (NCI-H322M): 126%; growth at 10 µM (NCI-H460): 77.4%; growth at 10 µM (COLO 205): 112%; growth at 10 µM (HCT-116): -50%; growth at 10 µM (SF-295): 126%; growth at 10 µM (SF-539): -47.1%; growth at 10 µM (SNB-19): 79%; growth at 10 µM (U-251): -89.3%
O=C1c2ccccc2C(=O)c2c1cc(Cl)c1nsnc21 | 76.1% | 49.9% | -75% | -4.57% | 109% | 93.8% | 71.9% | 134% | 97% | 65.4% | -23.4% | 72.5% | -54.6% | 13.5 µM | -41.8% | 1.87% | -23.9% | 103% | 75.8% | 100% | growth at 10 µM (BT-549): 102%; growth at 10 µM (NCI-H322M): 108%; growth at 10 µM (NCI-H460): 100%; growth at 10 µM (COLO 205): 99.1%; growth at 10 µM (HCT-116): 48.1%; growth at 10 µM (SF-295): 109%; growth at 10 µM (SF-539): 109%; growth at 10 µM (SNB-19): 106%; growth at 10 µM (U-251): 29.2%
